Reference: ChEMBL document CHEMBL1671627, “Increasing trends in antimicrobial resistance among clinically important anaerobes and Bacteroides fragilis isolates causing nosocomial infections: emerging resistance to carbapenems” (2008)
≈ marks a conversion by molar mass, not a printed value.

Assays:
Bacteroides uniformis [1] = assay: Antibacterial activity against beta-lactamase producing Bacteroides uniformis assessed as resistant isolates by CLSI agar dilution method in presence of clavulanate; assay type: functional
Procedure, shortened: (§1)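 207 nonduplicate anaerobic blood isolates from patients with bloodstream infections at NTUH, collected January–December 2006. MICs were determined by agar dilution following CLSI guidelines. Inocula were applied with a Steers replicator onto supplemented Brucella blood agar and incubated 48 h at 35°C in an anaerobic chamber. MIC was the lowest concentration inhibiting growth. B. fragilis ATCC 25285, B. thetaiotaomicron ATCC 29741 and E. lentum ATCC 43055 served as controls in each run.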

Fusobacterium nucleatum [2] = assay: Antibacterial activity against Fusobacterium nucleatum by CLSI agar dilution method in presence of clavulanate; assay type: functional
Procedure, shortened: (§2)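 Agar dilution per CLSI guidelines on nonduplicate anaerobic bloodstream isolates collected at NTUH, January to December 2006. Isolates were spotted by Steers replicator onto supplemented Brucella blood agar and incubated anaerobically for 48 h at 35°C. MIC was the lowest drug concentration that inhibited growth. B. fragilis ATCC 25285, B. thetaiotaomicron ATCC 29741 and E. lentum ATCC 43055 were run as QC in each run.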

Fusobacterium nucleatum [3] = assay: Antibacterial activity against Fusobacterium nucleatum assessed as resistant isolates by CLSI agar dilution method in presence of clavulanate; assay type: functional; procedure, shortened: as §1
[4] = test system: Fusobacterium necrophorum; assay: Antibacterial activity against Fusobacterium necrophorum assessed as resistant isolates by CLSI agar dilution method in presence of clavulanate; assay type: functional; procedure, shortened: as §1
Prevotella bivia = assay: Antibacterial activity against Prevotella bivia by CLSI agar dilution method in presence of clavulanate; assay type: functional; procedure, shortened: as §2
[5] = test system: Prevotella melaninogenica; assay: Antibacterial activity against Prevotella melaninogenica by CLSI agar dilution method in presence of clavulanate; assay type: functional; procedure, shortened: as §2
Prevotella buccae = assay: Antibacterial activity against Prevotella buccae assessed as susceptible isolates by CLSI agar dilution method in presence of clavulanate; assay type: functional, Segatella buccae; procedure, shortened: as §2
Parvimonas micra [6] = assay: Antibacterial activity against beta-lactamase producing Micromonas micros by CLSI agar dilution method in presence of clavulanate; assay type: functional
Procedure, shortened: (§3)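 CLSI agar dilution MICs for anaerobic blood isolates (nonduplicate) collected from bloodstream-infection patients at a Taiwanese tertiary hospital, January–December 2006. Isolates were spotted by Steers replicator onto supplemented Brucella blood agar and incubated anaerobically for 48 h at 35°C. MIC was the lowest drug concentration inhibiting growth. Each run included B. fragilis ATCC 25285, B. thetaiotaomicron ATCC 29741 and E. lentum ATCC 43055 as quality-control strains.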

[7] = test system: Peptoniphilus asaccharolyticus; assay: Antibacterial activity against beta-lactamase producing Peptoniphilus asaccharolyticus assessed as susceptible isolates by CLSI agar dilution method in presence of clavulanate; assay type: functional; procedure, shortened: as §3
Bacteroides fragilis [8] = assay: Antibacterial activity against Bacteroides fragilis assessed as susceptible isolates by CLSI agar dilution method; assay type: functional
Phocaeicola vulgatus [9] = assay: Antibacterial activity against beta-lactamase producing Bacteroides vulgatus assessed as resistant isolates by CLSI agar dilution method; assay type: functional
Phocaeicola vulgatus [10] = assay: Antibacterial activity against beta-lactamase producing Bacteroides vulgatus by CLSI agar dilution method in presence of Tazobactam; assay type: functional; procedure, shortened: as §3
Phocaeicola vulgatus [11] = assay: Antibacterial activity against beta-lactamase producing Bacteroides vulgatus assessed as susceptible isolates by CLSI agar dilution method in presence of Tazobactam; assay type: functional; procedure, shortened: as §3
Phocaeicola vulgatus [12] = assay: Antibacterial activity against beta-lactamase producing Bacteroides vulgatus assessed as resistant isolates by CLSI agar dilution method in presence of Tazobactam; assay type: functional; procedure, shortened: as §1
Bacteroides uniformis [13] = assay: Antibacterial activity against beta-lactamase producing Bacteroides uniformis assessed as susceptible isolates by CLSI agar dilution method; assay type: functional
Bacteroides caccae [14] = assay: Antibacterial activity against beta-lactamase producing Bacteroides caccae assessed as resistant isolates by CLSI agar dilution method; assay type: functional
Bacteroides caccae [15] = assay: Antibacterial activity against beta-lactamase producing Bacteroides caccae by CLSI agar dilution method in presence of Tazobactam; assay type: functional; procedure, shortened: as §2
Fusobacterium mortiferum [16] = assay: Antibacterial activity against Fusobacterium mortiferum by CLSI agar dilution method; assay type: functional
Fusobacterium mortiferum [17] = assay: Antibacterial activity against Fusobacterium mortiferum assessed as susceptible isolates by CLSI agar dilution method; assay type: functional
Fusobacterium mortiferum [18] = assay: Antibacterial activity against Fusobacterium mortiferum assessed as resistant isolates by CLSI agar dilution method in presence of Tazobactam; assay type: functional; procedure, shortened: as §1
[19] = test system: Fusobacterium necrophorum; assay: Antibacterial activity against Fusobacterium necrophorum assessed as resistant isolates by CLSI agar dilution method in presence of Tazobactam; assay type: functional; procedure, shortened: as §1
[20] = test system: Prevotella melaninogenica; assay: Antibacterial activity against Prevotella melaninogenica by CLSI agar dilution method in presence of Tazobactam; assay type: functional; procedure, shortened: as §2
Prevotella intermedia [21] = assay: Antibacterial activity against Prevotella intermedia assessed as resistant isolates by CLSI agar dilution method; assay type: functional
Prevotella intermedia [22] = assay: Antibacterial activity against Prevotella intermedia assessed as susceptible isolates by CLSI agar dilution method in presence of Tazobactam; assay type: functional; procedure, shortened: as §2
Veillonella parvula = assay: Antibacterial activity against Veillonella parvula by CLSI agar dilution method; assay type: functional
Clostridium perfringens [23] = assay: microbe, parasite or virus in culture; assay type: functional
Clostridium septicum [24] = assay: Antibacterial activity against beta-lactamase producing Clostridium septicum by CLSI agar dilution method; assay type: functional
Clostridium perfringens [25] = assay: microbe, parasite or virus in culture; assay type: functional; remark: listed apart in the source
[26] = test system: Clostridium paraputrificum; assay: Antibacterial activity against beta-lactamase producing Clostridium paraputrificum by CLSI agar dilution method in presence of Tazobactam; assay type: functional; procedure, shortened: as §3
Bacteroides fragilis [27] = assay: Antibacterial activity against Bacteroides fragilis by CLSI agar dilution method; assay type: functional
Bacteroides fragilis [28] = assay: Antibacterial activity against Bacteroides fragilis by CLSI agar dilution method in presence of Tazobactam; assay type: functional; procedure, shortened: as §2
Clostridium septicum [29] = assay: Antibacterial activity against beta-lactamase producing Clostridium septicum assessed as susceptible isolates by CLSI agar dilution method in presence of Tazobactam; assay type: functional; procedure, shortened: as §3
Clostridium tertium [30] = assay: Antibacterial activity against beta-lactamase producing Clostridium tertium assessed as susceptible isolates by CLSI agar dilution method in presence of Tazobactam; assay type: functional; procedure, shortened: as §3
Clostridium tertium [31] = assay: Antibacterial activity against beta-lactamase producing Clostridium tertium assessed as resistant isolates by CLSI agar dilution method in presence of Tazobactam; assay type: functional; procedure, shortened: as §1
[32] = test system: Peptostreptococcus anaerobius; assay: Antibacterial activity against beta-lactamase producing Peptostreptococcus anaerobius assessed as susceptible isolates by CLSI agar dilution method in presence of Tazobactam; assay type: functional; procedure, shortened: as §3
[33] = test system: Peptostreptococcus anaerobius; assay: Antibacterial activity against beta-lactamase producing Peptostreptococcus anaerobius assessed as resistant isolates by CLSI agar dilution method in presence of Tazobactam; assay type: functional; procedure, shortened: as §1
Parvimonas micra [34] = assay: Antibacterial activity against beta-lactamase producing Micromonas micros by CLSI agar dilution method; assay type: functional
[35] = test system: Peptoniphilus asaccharolyticus; assay: Antibacterial activity against beta-lactamase producing Peptoniphilus asaccharolyticus assessed as resistant isolates by CLSI agar dilution method; assay type: functional
[36] = test system: Peptoniphilus asaccharolyticus; assay: Antibacterial activity against beta-lactamase producing Peptoniphilus asaccharolyticus assessed as susceptible isolates by CLSI agar dilution method in presence of Tazobactam; assay type: functional; procedure, shortened: as §3

Which Activity (Bacteroides uniformis [1]) does the source give for `CC1(C)S[C@@H]2[C@H](NC(=O)[C@H](N)c3ccc(O)cc3)C(=O)N2[C@H]1C(=O)O` [AMOXICILLIN] here?
The Activity was 30%.

And the MIC50 (Fusobacterium nucleatum [2])?
The MIC50 was 2 µg/mL.

What about the MIC90 (Fusobacterium nucleatum [2]) of the same molecule?
Its MIC90 is 4 µg/mL.

And the Activity (Fusobacterium nucleatum [3])?
The Activity was 7%.

What about the Activity [4] of the same molecule?
Its Activity is 7%.

And the MIC50 (Prevotella bivia)?
Its MIC50 is 4 µg/mL.

And the MIC90 (Prevotella bivia)?
The MIC90 was 16 µg/mL.

And the MIC50 [5]?
Its MIC50 is 4 µg/mL.

And the MIC90 [5]?
Its MIC90 is 16 µg/mL.

What about the Activity (Prevotella buccae) of the same molecule?
The Activity was 81%.

And the MIC50 (Parvimonas micra [6])?
The MIC50 was 0.25 µg/mL.

What about the MIC90 (Parvimonas micra [6]) of the same molecule?
Its MIC90 is 2 µg/mL.

What about the Activity [7] of the same molecule?
Its Activity is 94%.

What does the source list for `CCN1CCN(C(=O)N[C@@H](C(=O)N[C@@H]2C(=O)N3[C@@H]2SC(C)(C)[C@@H]3C(=O)O)c2ccccc2)C(=O)C1=O` [PIPERACILLIN]?
Activity (Bacteroides fragilis [8]): 62%; Activity (Phocaeicola vulgatus [9]): 65%; MIC50 (Phocaeicola vulgatus [10]): 8 µg/mL; MIC90 (Phocaeicola vulgatus [10]): 16 µg/mL; Activity (Phocaeicola vulgatus [11]): 96%; Activity (Phocaeicola vulgatus [12]): 4%; Activity (Bacteroides uniformis [13]): 35%; Activity (Bacteroides caccae [14]): 65%; MIC50 (Bacteroides caccae [15]): 8 µg/mL; MIC90 (Bacteroides caccae [15]): 16 µg/mL; MIC50 (Fusobacterium mortiferum [16]): 2 µg/mL (≈ 3.86 µM); MIC90 (Fusobacterium mortiferum [16]): 8 µg/mL (≈ 15.5 µM); Activity (Fusobacterium mortiferum [17]): 90%; Activity (Fusobacterium mortiferum [18]): 0%; Activity [19]: 0%; MIC [20]: 0.03 µg/mL; MIC50 [20]: 0.03 µg/mL; MIC90 [20]: 1 µg/mL; Activity (Prevotella intermedia [21]): 22%; Activity (Prevotella intermedia [22]): 100%; MIC (Veillonella parvula): 1 µg/mL (≈ 1.93 µM); MIC50 (Clostridium perfringens [23]): 0.25 µg/mL (≈ 0.483 µM); MIC90 (Clostridium perfringens [23]): 2 µg/mL (≈ 3.86 µM); MIC50 (Clostridium septicum [24]): 0.25 µg/mL (≈ 0.483 µM); MIC90 (Clostridium septicum [24]): 2 µg/mL (≈ 3.86 µM); MIC50 (Clostridium perfringens [25]): 0.5 µg/mL (≈ 0.966 µM); MIC90 (Clostridium perfringens [25]): 2 µg/mL (≈ 3.86 µM); MIC50 [26]: 0.5 µg/mL; MIC90 [26]: 2 µg/mL; MIC50 (Bacteroides fragilis [27]): 8 µg/mL (≈ 15.5 µM); MIC90 (Bacteroides fragilis [27]): > 128 µg/mL; MIC50 (Bacteroides fragilis [28]): 1 µg/mL; MIC90 (Bacteroides fragilis [28]): 8 µg/mL; Activity (Clostridium septicum [29]): 100%; Activity (Clostridium tertium [30]): 100%; Activity (Clostridium tertium [31]): 0%; Activity [32]: 97%; Activity [33]: 0%; MIC50 (Parvimonas micra [34]): 0.12 µg/mL (≈ 0.232 µM); MIC90 (Parvimonas micra [34]): 8 µg/mL (≈ 15.5 µM); Activity [35]: 3%; Activity [36]: 97%
